Experimental data: ChEMBL document CHEMBL1132175, “Synthesis and in vivo evaluation of new contrast agents for cardiac MRI” (J Med Chem, 1999)
Values after ≈ are worked out from the molar mass of the structure shown.

Key:
[1] = Aqueous solubility of the compound; format: physicochemical; settings: water; read-out: S
Procedure, shortened: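 Gd–ligand 1:1 complexes were made from GdCl3 in water at pH 7.0 over a series of nominal concentrations around the expected precipitation point. Experimental concentration was taken as ΔR1(observed)/ρ1. ρ1 came from one well-dissolved sample whose Gd was measured by ICP-OES.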

Mustela putorius furo [2] = assay: In vivo Myocardial MRI signal intensity (MRI IE)in ferrets induced by the compound at 50 umol/kg was measured at 0-10 min.; format: functional, Myocardium
Procedure, shortened: (§1)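 Ferrets received a bolus of 50 µmol/kg Gd complex. BAE and ABE were given as water-soluble pH 7 solutions; ABE used a 1.2-fold ligand excess and 10 mM Gd. BPE, BBE, BHE and BME were given in lecithin/cholesterol liposomes in 0.9% saline/20 mM HEPES pH 7.4. Myocardial signal was read on 1.5 T MRI (head coil) against an agarose phantom and compared with pre-agent control images. Imaging ran over 3 h.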

Mustela putorius furo [3] = assay: In vivo Myocardial MRI signal intensity (MRI IE)in ferrets induced by the compound at 50 umol/kg was measured at 180 min.; format: functional, Myocardium; procedure, shortened: as §1
Mustela putorius furo [4] = assay: In vivo Myocardial MRI signal intensity (MRI IE)in ferrets induced by the compound at 50 umol/kg was measured at 30-60 min.; format: functional, Myocardium; procedure, shortened: as §1
Mustela putorius furo [5] = assay: In vivo Myocardial MRI signal intensity (MRI IE)in ferrets induced by the compound at 50 umol/kg was measured at 180 min; format: functional, Myocardium; procedure, shortened: as §1

SMILES	solubility [1] [mM]	IE (Mustela putorius furo [2]) [%]	IE (Mustela putorius furo [3]) [%]	IE (Mustela putorius furo [4]) [%]	IE (Mustela putorius furo [5]) [%]
CCCCCCCCCCCCCC(=O)OCCN(CCN(CCOC(=O)CCCCCCCCCCCCC)CC(=O)N(CC(=O)O)CC(=O)O)CC(=O)N(CC(=O)O)CC(=O)O	0.015 (≈ 13.7 µg/mL)	55.2	65.2	67.2	
CCCC(=O)OCCN(CCN(CCOC(=O)CCC)CC(=O)N(CC(=O)O)CC(=O)O)CC(=O)N(CC(=O)O)CC(=O)O	5 (≈ 3170 µg/mL)	53.1	39.3	52.1	
CCC(=O)OCCN(CCN(CCOC(=O)CC)CC(=O)N(CC(=O)O)CC(=O)O)CC(=O)N(CC(=O)O)CC(=O)O	7 (≈ 4250 µg/mL)	34.6	47.2	38.4	
CCCCCC(=O)OCCN(CCN(CCOC(=O)CCCCC)CC(=O)N(CC(=O)O)CC(=O)O)CC(=O)N(CC(=O)O)CC(=O)O	0.5 (≈ 345 µg/mL)	32.3	30.1	41.7	
CCCC(=O)OCCN(CCN(CCOC(C)=O)CC(=O)N(CC(=O)O)CC(=O)O)CC(=O)N(CC(=O)O)CC(=O)O	25 (≈ 15200 µg/mL)	42.8	38.5	43.6	
CC(=O)OCCN(CCN(CCOC(C)=O)CC(=O)N(CC(=O)O)CC(=O)O)CC(=O)N(CC(=O)O)CC(=O)O	30 (≈ 17400 µg/mL)	87.2		10.1	10.1
